Screening results deposited in PubChem BioAssay by several laboratories.
Rows were chosen to be rich in hits. Some 3.4% of all compounds tested hit in one or more screens of this group.
TMEM16A act: mouse TMEM16A channel activation, primary screen. B-score at 10 µM. HEK293 TMEM16A/YFP-H148Q/I152L, iodide quench fluorescence; active compounds read low. 340,000 compounds, 0.3% hits. Q8BHY3. AID 623877;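 active = fluorescence-ratio B-score plate-corrected deviation score at least 3 library SD below zero, with starting fluorescence score within 5 deviations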;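 also: channel opened by trigger with iodide after compound preincubation; score built on the fluorescence ratio of max minus min over baseline; more negative score means more quench and so TMEM16A activation or potentiation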
Target sequence (Q8BHY3 whole entry, looked up): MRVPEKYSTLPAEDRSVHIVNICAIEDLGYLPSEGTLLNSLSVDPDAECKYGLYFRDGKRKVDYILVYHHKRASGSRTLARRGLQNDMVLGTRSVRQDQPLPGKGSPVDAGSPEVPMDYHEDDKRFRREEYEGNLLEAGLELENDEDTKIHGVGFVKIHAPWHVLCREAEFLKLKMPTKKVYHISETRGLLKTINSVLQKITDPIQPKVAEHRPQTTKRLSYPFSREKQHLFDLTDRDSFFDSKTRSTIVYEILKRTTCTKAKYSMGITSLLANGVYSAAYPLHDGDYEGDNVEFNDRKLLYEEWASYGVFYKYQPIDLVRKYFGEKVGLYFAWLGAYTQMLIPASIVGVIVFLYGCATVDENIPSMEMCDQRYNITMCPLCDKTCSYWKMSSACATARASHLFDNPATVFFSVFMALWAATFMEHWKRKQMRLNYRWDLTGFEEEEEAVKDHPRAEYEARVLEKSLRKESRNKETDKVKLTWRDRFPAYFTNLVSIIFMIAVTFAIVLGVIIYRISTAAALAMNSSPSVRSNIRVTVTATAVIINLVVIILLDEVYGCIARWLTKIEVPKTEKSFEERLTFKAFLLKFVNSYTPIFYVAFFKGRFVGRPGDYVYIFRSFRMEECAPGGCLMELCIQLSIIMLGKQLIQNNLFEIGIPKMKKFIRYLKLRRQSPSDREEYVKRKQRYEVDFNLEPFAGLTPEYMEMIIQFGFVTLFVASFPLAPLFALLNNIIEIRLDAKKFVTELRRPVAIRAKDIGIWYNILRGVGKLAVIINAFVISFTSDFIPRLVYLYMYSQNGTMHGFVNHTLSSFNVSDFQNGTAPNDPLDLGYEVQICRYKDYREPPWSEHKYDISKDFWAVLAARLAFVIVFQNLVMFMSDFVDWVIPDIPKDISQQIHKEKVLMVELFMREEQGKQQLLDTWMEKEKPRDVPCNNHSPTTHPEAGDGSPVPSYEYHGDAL
CHT allo act: allosteric activators of human choline transporter CHT; Q9GZV3; CHT-expressing cells, membrane potential dye, choline EC20; active compounds read high; LV-AA mutant CHT in HEK293 cells; B-score at 10 µM; 310,000 compounds, 0.49% hits;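 active = initial fluorescence not abnormally high and integrated response B-score, plate-corrected, over 3 SD above library mean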
IMP-1 inh: inhibitors of Pseudomonas aeruginosa IMP-1 metallo-beta-lactamase | purified IMP-1, nitrocefin hydrolysis, epi-absorbance fluorescence | inhibition, % at 5.6 µM | 290,000 compounds, 0.45% hits | AID 1556;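 active = inhibition above the mean plus 3 SD of all compounds in the same screening run, cut at about 4.5% in these data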
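Material – recombinant IMP-1 enzyme, purified · Amount – IMP-1 0.2 nM before substrate addition · Medium – HEPES buffer pH 7.1 with ZnSO4 and Brij 35 · Timing – 25 °C, 15 min preincubation, 25 min reaction · Measured by – plate fluorescence quenching by hydrolysis product, ex 480/em 530 nm · Read-out – percent enzyme inhibition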
TMEM16A inh: mouse TMEM16A channel inhibition, primary screen. HEK293 TMEM16A/YFP iodide influx fluorescence, ionomycin. normalized B-score (activity score, 25-100; higher = stronger inhibition) at 10 µM. 310,000 compounds, 1.2% hits. AID 588511;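 active = ratio plate-corrected score three or more library SD toward inhibition, starting fluorescence score within five deviations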;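 also: score derived from kinetic fluorescence span divided by baseline fluorescence per well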
CHT block: inhibitors of human choline transporter CHT | CHT-expressing cells, membrane potential dye, choline response; active compounds read low | B-score at 10 µM | 310,000 compounds, 0.86% hits | AID 488975;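 active = B-score over 3 SD under the library average, and starting fluorescence ratio not unusually high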;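 also: choline stimulus applied at its EC90 after an EC20 pre-addition; B-score computed on integrated fluorescence ratio after choline addition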
VIM-2 inhibitor: inhibitors of Pseudomonas aeruginosa VIM-2 metallo-beta-lactamase. purified VIM-2, nitrocefin hydrolysis, epi-absorbance fluorescence. inhibition, % at 5.6 µM. 290,000 compounds, 0.89% hits. AID 1527;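 active = inhibition above the mean of all tested compounds plus 3 SD, cutoff set per screening run, cut at about 7.5% in these data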;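 also: red hydrolysis product quenches plate fluorescence so inhibitors raise well fluorescence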
A number is an active result; – = inactive; · = not tested or not shown.

SMILES	TMEM16A act	CHT allo act	IMP-1 inh	TMEM16A inh	CHT block	VIM-2 inhibitor
Cc1ccc(C(=O)C[n+]2cc(-c3ccc(C)cc3)n3c2CCCCC3)cc1	–	–	–	–	–	–
COc1ccc(N2CCN(C(=O)COC(=O)COc3cc(C)cc(C)c3)CC2)cc1	–	–	·	–	–	·
CCOC(=O)[C@@H]1[C@H]2COc3ccc(Br)cc3[C@@H]2N2C(=O)N(c3ccc(C(F)(F)F)cc3)C(=O)[C@]12C	–	–	–	–	–	–
COc1ccccc1C1C(C(C)=O)=C(O)C(=O)N1c1ccc(O)cc1 (stereo unspecified)	–	–	–	–	–	–
Cc1ccc(CN2CCSc3ccc(C(=O)NCCCN4CCN(C)CC4)cc32)cc1	–	–	–	–	–	–
O=C(O)c1ccccc1NS(=O)(=O)c1ccc2c3c(cccc13)C(=O)N2	–	–	–	–	–	–
O=[N+]([O-])c1cc2cccnc2c2ncccc12	·	7	–	–	–	–
COC(=O)c1c(C)[nH]c(C)c1-c1cccc([N+](=O)[O-])c1	-7.7	–	–	–	–	–
CCc1ncc(C)nc1CC	–	–	·	100	–	·
CCOC(=O)/C(C#N)=C1\SS/C(=C(/C#N)C(=O)OCC)S1	·	–	–	–	-5.49	–
Cc1cc(C)cc(NC(=O)Nc2c(Br)cnn2C)c1	–	–	–	–	–	–
CNc1ncc(Cc2ccccc2)s1	–	–	40	–	–	–
COc1ccc(/C=N/N=C/c2ccc(OC)c(OC)c2)cc1OC	–	–	–	–	–	–
OC(CNCc1cccnc1)COc1ccc2ccccc2c1 (stereo unspecified)	–	–	–	–	–	–
CCN1CCN(c2c(/C=C3\SC(=S)N(Cc4ccco4)C3=O)c(C)c(C#N)c(=O)n2C)CC1	–	–	6.4	–	–	–
CC(NC(=O)CN(Cc1ccccc1)S(=O)(=O)c1ccccc1)c1cccnc1 (stereo unspecified)	–	·	·	·	·	·
O=C(N/N=C/c1ccncc1)c1sc2ccccc2c1Cl	–	–	–	–	–	8.9
CC(=O)c1ccc(S(=O)(=O)N2CCN(c3nn(C)c(=O)n(C)c3=O)CC2)cc1	–	·	·	·	·	·
Cc1ccccc1N(C(=O)CNC(=O)c1ccco1)C(C(=O)NC1CCCC1)c1ccncc1 (stereo unspecified)	–	–	–	–	–	–
CCOC(=O)c1cnc2ccc(Br)cc2c1NCCCN1CCOCC1	–	–	–	–	–	–
COc1cccc(/C=C2/Sc3ccc(C(=O)NCCN4CCCC4)cc3NC2=O)c1	–	–	–	–	–	11
CN(C)CCCN1C(=O)c2oc3ccc(Cl)cc3c(=O)c2C1c1cccnc1 (stereo unspecified)	–	–	6.4	–	–	–
COc1ccc(-c2n[nH]c(=S)n2-c2cc(OC)ccc2OC)cc1	–	–	–	–	–	–
COc1ccccc1-c1nnc2sc(-c3ccc(N(C)C)cc3)nn12	–	–	15	–	–	–
CCN(CC)S(=O)(=O)c1cccc(C(=O)N/N=C2\CCCC(=O)C2)c1	–	–	5.8	–	–	–
SMILES	TMEM16A act	CHT allo act	IMP-1 inh	TMEM16A inh	CHT block	VIM-2 inhibitor
O=c1/c(=C/c2ccco2)sc2nc(-c3ccccc3Br)nn12	–	–	5.2	–	–	–
O=C1c2cccc3cccc(c23)C(=O)N1CCN1CCN(C(=S)Nc2ccccc2)CC1	–	–	–	–	–	7.8
CC(C)n1c(-c2ccccc2F)n[nH]c1=S	–	–	5.0	–	–	–
CCn1c(-c2nn(C)cc2Cl)n[nH]c1=S	–	–	–	–	–	–
CN(C)C(=S)N=c1ssc(=S)n1Cc1cccnc1	–	·	·	·	·	·
COc1ccc(N=Cc2ccccc2O)cc1	–	·	·	·	·	·
CC(C)CN(CC(C)C)c1nn[nH]n1	–	·	·	·	·	·
Cc1ccc(NC(=O)C2=C(C(=O)O)CCCC2)cc1Br	–	–	13	–	–	–
C=CCOC(=O)c1ccc(-n2cnc(C)n2)nc1	–	–	–	–	–	–
